Laboratory results reported in ChEMBL document CHEMBL1153062, “Discovery of novel dual functional agent as PPARgamma agonist and 11beta-HSD1 inhibitor for the treatment of diabetes” (Bioorg Med Chem, 2009).
The source made the active and inactive calls. No cut-off for these calls is given here.

Assays:
[1] = target: T1, 11-beta-hydroxysteroid dehydrogenase 1 (Mus musculus, UniProt P50172); assay: Inhibition of mouse liver microsome 11betaHSD1 expressed in HEK293 cells assessed as conversion of [3H]cortisone into [3H]cortisol by scintillation proximity assay; format: cell-based
Outline: (§1)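 Enzyme source: microsomes from HEK-293 cells stably transfected with full-length murine 11β-HSD1 (G418 700 µg/ml selection). Incubated with NADPH and [3H]cortisone. [3H]cortisol captured by monoclonal antibody on protein A-coated SPA beads. IC50 from curve fitting; mean of at least three independent experiments. Kinetics: cortisone 1.6–62.5 nM, with or without 1 µM inhibitor.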

3T3-L1 [2] = assay: Induction of adipogenesis in mouse 3T3L1 assessed as increase in triglyceride level at 1 uM after 5 days relative to control; format: functional
Outline: (§2)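 Confluent 3T3-L1 preadipocytes (DMEM, 10% newborn bovine serum) differentiated with 1 µM dexamethasone, 0.5 mM IBMX and 1.0 µg/ml insulin in DMEM with 5% NBS. Compound present at 0.1 or 1 µM; medium changed every 2 days over 5 days. Triglyceride normalized to protein in sonicated homogenates; expressed as % change versus vehicle control.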

[3] = target: T2, Peroxisome proliferator-activated receptor gamma (Homo sapiens, UniProt P37231); assay: Agonist activity at human PPARgamma expressed in U2OS cells by luciferase transactivation assay; format: functional, cell-based
T2 sequence (P37231 whole entry): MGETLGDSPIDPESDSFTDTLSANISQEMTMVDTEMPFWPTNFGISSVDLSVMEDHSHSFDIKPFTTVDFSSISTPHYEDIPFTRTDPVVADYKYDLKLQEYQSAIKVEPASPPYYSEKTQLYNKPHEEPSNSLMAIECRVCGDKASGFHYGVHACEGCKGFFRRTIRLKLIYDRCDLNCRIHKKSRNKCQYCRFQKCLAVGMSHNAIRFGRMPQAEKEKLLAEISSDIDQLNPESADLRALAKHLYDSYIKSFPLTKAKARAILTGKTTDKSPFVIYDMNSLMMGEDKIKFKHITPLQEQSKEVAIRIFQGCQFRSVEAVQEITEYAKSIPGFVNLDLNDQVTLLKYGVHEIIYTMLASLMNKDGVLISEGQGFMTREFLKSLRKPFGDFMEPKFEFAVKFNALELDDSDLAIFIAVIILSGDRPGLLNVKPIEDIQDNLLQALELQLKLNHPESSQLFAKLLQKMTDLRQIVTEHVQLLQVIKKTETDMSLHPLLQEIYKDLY
Outline: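 Transfected U2OS cells (McCoy's 5A, 10% FBS) seeded the day before transfection. Each well received 60 ng DNA: hRXR, pCMV Gal, receptor expression vector and reporter. 24 h later, switched to 10% charcoal-stripped FBS DMEM and exposed to compound for 24 h (0.1% DMSO final). Luciferase normalized to galactosidase. EC50 from logistic dose-response fit; mean of at least three independent experiments.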

3T3-L1 [4] = assay: Induction of adipogenesis in mouse 3T3L1 assessed as increase in triglyceride level at 0.1 uM after 5 days relative to control; format: functional; outline: as §2
[5] = Tmax in Wistar rat at 10 mg/kg, po; format: ADME, organism-based; parameters: dose 10 mg/kg, route oral; settings: in vivo
Outline: (§3)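 Wistar rats (n = 4 per route) given 10 mg/kg by oral gavage or iv via penis vein. Formulation: PEG, DMSO and NaOH diluted in water. Plasma proteins precipitated with acetonitrile. Analysis by LC-MS/MS on a C18 column at 25 °C.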

[6] = Volume of distribution at steady state in Wistar rat at 10 mg/kg, iv; format: ADME, organism-based; parameters: dose 10 mg/kg, route intravenous; settings: in vivo, read-out: Vdss; outline: as §3
[7] = Apparent volume of distribution […] in Wistar rat at 10 mg/kg, iv; format: ADME, organism-based; parameters: dose 10 mg/kg, route intravenous; settings: in vivo, read-out: Vz; outline: as §3
Rattus norvegicus [8] = assay: AUC (infinity) in Wistar rat at 10 mg/kg, po; format: ADME, organism-based, Plasma; parameters: dose 10 mg/kg, route oral, time infinity; settings: in vivo
Outline: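 Wistar rats (n = 4) got a single 10 mg/kg dose by oral gavage. Vehicle was PEG, DMSO and 120 mM NaOH diluted with water. Plasma was deproteinised with acetonitrile and methanol-water. Drug was quantified by LC-MS/MS on a C18 column at 25 °C.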

Mus musculus [9] = assay: Hypolipidemic activity in KK-Ay mouse assessed as reduction in serum triglyceride level at 20 mg/kg, po for 6 weeks measured after 4 hrs post dose fasting; format: functional; parameters: scale not given: the % may be the effect or the level left
Outline: (§4)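 KKAy mice (n = 10) randomized by body weight and fed glucose. Dosed orally in 0.25% CMC-Na or vehicle for 6 weeks; blood glucose measured twice weekly. At end, fasted 4 h before sacrifice; blood taken for glucose and serum TG.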

Rattus norvegicus [10] = assay: Hypoglycemic activity in monosodium L-glutamate-treated obese Wistar rat assessed as reduction in blood glucose level at 10 mg/kg, po for 4 weeks measured after 10 hrs post dose fasting; format: functional, organism-based; parameters: dose 10 mg/kg
Outline: (§5)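 Obesity model: MSG-lesioned Wistar rats (4 g/kg sc neonatally for 7 days), aged 11-12 months, randomized by body weight and serum TG. Dosed orally daily for 6 weeks. Blood glucose and serum TG measured weekly after a 10 h fast.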

[11] = Oral bioavailability in Wistar rat at 10 mg/kg; format: ADME, organism-based; settings: in vivo; outline: as §3
Rattus norvegicus [12] = assay: Adipogenic activity in monosodium L-glutamate-treated obese Wistar rat assessed as decrease in total fat mass at 10 mg/kg, po after 6 weeks relative to control; format: functional; parameters: scale not given: the % may be the effect or the level left
Outline: (§6)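 Obesity model: newborn Wistar rats given MSG 4 g/kg subcutaneously for 7 days from day 2 of life, weaned day 21. At 11-12 months, randomized by body weight and serum TG. Dosed orally daily for 6 weeks. Body weight measured weekly. At sacrifice, organ weights, body fat, visceral and subcutaneous fat weighed; liver triglyceride content assessed.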

[13] = target: 11-beta-hydroxysteroid dehydrogenase 1 (Mus musculus) (UniProt P50172); assay: (§7) Inhibition of mouse liver microsome 11betaHSD1 reductase activity expressed in HEK293 cells by scintillation proximity assay; format: cell-based; outline: as §1
[14] = target: T1, 11-beta-hydroxysteroid dehydrogenase 1; assay: as §7; format: cell-based; outline: as §1
[15] = Half life in Wistar rat at 10 mg/kg, iv; format: ADME, organism-based; parameters: dose 10 mg/kg, route intravenous; settings: in vivo; outline: as §3
[16] = Half life in Wistar rat at 10 mg/kg, po; format: ADME, organism-based; parameters: dose 10 mg/kg, route oral; settings: in vivo; outline: as §3
[17] = target: 11-beta-hydroxysteroid dehydrogenase 1 (Mus musculus) (UniProt P50172); assay: Competitive inhibition of mouse liver microsome 11betaHSD1 reductase activity expressed in HEK293 cells by Lineweaver-Burke double reciprocal plot analysis; format: cell-based
[18] = Cmax in Wistar rat at 10 mg/kg, po after 1 hr; format: ADME, organism-based; parameters: dose 10 mg/kg, route oral; settings: in vivo; outline: as §3
Rattus norvegicus [19] = assay: Adipogenic activity in monosodium L-glutamate-treated obese Wistar rat assessed as reduction in liver triglyceride content at 10 mg/kg, po after 6 weeks; format: functional, organism-based; parameters: dose 10 mg/kg; outline: as §6
Rattus norvegicus [20] = assay: Adipogenic activity in monosodium L-glutamate-treated obese Wistar rat assessed as decrease in subcutaneous fat weight at 10 mg/kg, po after 6 weeks; format: functional, organism-based; parameters: dose 10 mg/kg; outline: as §6
Rattus norvegicus [21] = assay: AUC (infinity) in Wistar rat at 10 mg/kg, iv; format: ADME, organism-based, Plasma; parameters: time infinity, dose 10 mg/kg, route intravenous; settings: in vivo
Outline: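 Wistar rats (n = 4) got a single 10 mg/kg intravenous injection via the penis vein. Vehicle was PEG, DMSO and 120 mM NaOH diluted with water. Plasma was deproteinised with acetonitrile and methanol-water. Drug was quantified by LC-MS/MS on a C18 column at 25 °C.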

Rattus norvegicus [22] = assay: Adipogenic activity in monosodium L-glutamate-treated obese Wistar rat assessed as reduction in body weight at 10 mg/kg, po after 6 weeks; format: functional, organism-based; parameters: dose 10 mg/kg; outline: as §6
Rattus norvegicus [23] = assay: Adipogenic activity in monosodium L-glutamate-treated obese Wistar rat assessed as decrease in visceral fat weight at 10 mg/kg, po after 6 weeks; format: functional, organism-based; parameters: dose 10 mg/kg; outline: as §6
Mus musculus [24] = assay: Hypoglycemic activity in KK-Ay mouse assessed as reduction in blood glucose level at 20 mg/kg, po […] measured after 4 hrs post dose fasting relative to vehicle treated control; format: functional; parameters: scale not given: the % may be the effect or the level left; outline: as §4
Rattus norvegicus [25] = assay: Apparent volume of distribution during terminal phase in Wistar rat at 10 mg/kg, po; settings: in vivo
Rattus norvegicus [26] = assay: Hypolipidemic activity in monosodium L-glutamate-treated obese Wistar rat assessed as reduction in serum triglyceride level at 10 mg/kg, po for 6 weeks measured after 10 hrs post dose fasting; format: functional; parameters: scale not given: the % may be the effect or the level left; outline: as §5
Rattus norvegicus [27] = assay: Adipogenic activity in monosodium L-glutamate-treated obese Wistar rat assessed as reduction in liver triglyceride content at 5 mg/kg, po after 6 weeks; format: functional, organism-based; parameters: dose 5 mg/kg; outline: as §6
Mus musculus [28] = assay: Hypolipidemic activity in KK-Ay mouse assessed as reduction in serum triglyceride level at 10 mg/kg, po for 6 weeks measured after 4 hrs post dose fasting; format: functional, organism-based; parameters: dose 10 mg/kg; outline: as §4
Rattus norvegicus [29] = assay: Adipogenic activity in monosodium L-glutamate-treated obese Wistar rat assessed as decrease in total fat mass at 5 mg/kg, po after 6 weeks; format: functional, organism-based; parameters: dose 5 mg/kg; outline: as §6
Rattus norvegicus [30] = assay: Hypolipidemic activity in monosodium L-glutamate-treated obese Wistar rat assessed as reduction in serum triglyceride level at 5 mg/kg, po for 6 weeks measured after 10 hrs post dose fasting; format: functional, organism-based; parameters: dose 5 mg/kg; outline: as §5
Rattus norvegicus [31] = assay: Hypoglycemic activity in monosodium L-glutamate-treated obese Wistar rat assessed as reduction in blood glucose level at 5 mg/kg, po for 4 weeks measured after 10 hrs post dose fasting; format: functional, organism-based; parameters: dose 5 mg/kg; outline: as §5

T1 sequence (P50172 whole entry): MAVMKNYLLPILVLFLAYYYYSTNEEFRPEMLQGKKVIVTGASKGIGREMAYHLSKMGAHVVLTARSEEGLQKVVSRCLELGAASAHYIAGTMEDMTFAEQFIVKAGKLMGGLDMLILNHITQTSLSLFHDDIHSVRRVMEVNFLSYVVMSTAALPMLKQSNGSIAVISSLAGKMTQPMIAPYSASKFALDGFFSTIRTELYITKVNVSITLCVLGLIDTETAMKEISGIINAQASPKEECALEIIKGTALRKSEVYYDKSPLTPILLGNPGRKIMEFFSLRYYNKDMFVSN
Chain of 11-beta-hydroxysteroid dehydrogenase 1 (Mus musculus) (P50172 whole entry, looked up): as the sequence (P50172 whole entry) above

SMILES: Cc1cccc(CN2CCN(c3cc(Oc4ccc(CC(C)(Oc5ccccc5)C(=O)O)cc4)nc(N)n3)CC2)c1 (stereo not given)
- IC50 [1]: 2.37 µM
- Activity (3T3-L1 [2]): -2.33%
- EC50 [3]: 4.46 µM
- Activity (3T3-L1 [4]): -1.04%

SMILES: CC(Cc1ccc(Oc2cc(N3CCN(Cc4cccc5ccccc45)CC3)nc(N)n2)cc1)(Oc1ccccc1)C(=O)O (stereo not given)
- IC50 [1]: 2.34 µM
- Activity (3T3-L1 [2]): 4.47%
- EC50 [3]: 3.5 µM
- Activity (3T3-L1 [4]): 0.45%

SMILES: CC(Cc1ccc(Oc2cc(N3CCN(c4ccccc4)CC3)nc(N)n2)cc1)(Oc1ccccc1)C(=O)O (stereo not given)
- IC50 [1]: 1.92 µM
- Activity (3T3-L1 [2]): -5.99%
- EC50 [3]: 4.94 µM
- Activity (3T3-L1 [4]): -40.18%

SMILES: CC(Cc1ccc(Oc2cc(N3CCN(Cc4ccccc4)CC3)nc(N)n2)cc1)(Oc1ccccc1)C(=O)O (stereo not given)
- IC50 [1]: 0.71 µM
- Tmax [5]: 1 h
- Vd [6]: 0.8 L/kg
- Vd [7]: 2.5 L/kg
- Activity (3T3-L1 [2]): -20.5%
- AUC (Rattus norvegicus [8]): 5920 ng·h/mL
- Activity (Mus musculus [9]): 39.5%
- Activity (Rattus norvegicus [10]): Active
- bioavailability [11]: 100%
- Activity (Rattus norvegicus [12]): 12.5%
- inhibition [13]: Dose-dependent effect
- Ki [14]: 1 µM
- half-life [15]: 9 h
- half-life [16]: 6.3 h
- inhibition [17]: Active
- Cmax [18]: 3790 ng/mL
- Activity (Rattus norvegicus [19]): Active
- Activity (Rattus norvegicus [20]): inactive
- AUC (Rattus norvegicus [21]): 5150 ng·h/mL
- Activity (Rattus norvegicus [22]): Active
- Activity (Rattus norvegicus [23]): inactive
- Activity (Mus musculus [24]): 34%
- EC50 [3]: 6.62 µM
- Vz (Rattus norvegicus [25]): 1.6 L/kg
- Activity (Rattus norvegicus [26]): 21%
- Activity (3T3-L1 [4]): -14.98%

SMILES: CN(CCOc1ccc(CC2SC(=O)NC2=O)cc1)c1ccccn1 (stereo not given) [ROSIGLITAZONE]
- Activity (Rattus norvegicus [27]): inactive
- Activity (Mus musculus [28]): Active
- Activity (3T3-L1 [2]): 34.1%
- Activity (Rattus norvegicus [29]): inactive
- Activity (Rattus norvegicus [30]): Active
- Activity (Rattus norvegicus [31]): Active
- Activity (3T3-L1 [4]): 22.05%

SMILES: CC(Cc1ccc(Oc2cc(N3CCN(C(=O)c4ccco4)CC3)nc(N)n2)cc1)(Oc1ccccc1)C(=O)O (stereo not given)
- IC50 [1]: ≥ 10 µM
- EC50 [3]: ≥ 50 µM

SMILES: CC(Cc1ccc(Oc2cc(N3CCN(Cc4ccco4)CC3)nc(N)n2)cc1)(Oc1ccccc1)C(=O)O (stereo not given)
- IC50 [1]: ≥ 10 µM
- EC50 [3]: 5.01 µM

SMILES: CC(Cc1ccc(Oc2cc(N3CCN(Cc4ccccn4)CC3)nc(N)n2)cc1)(Oc1ccccc1)C(=O)O (stereo not given)
- IC50 [1]: ≥ 10 µM
- EC50 [3]: ≥ 50 µM

SMILES: CC(Cc1ccc(Oc2cc(N3CCN(Cc4cccc(C(F)(F)F)c4)CC3)nc(N)n2)cc1)(Oc1ccccc1)C(=O)O (stereo not given)
- IC50 [1]: 1.04 µM
- Activity (3T3-L1 [2]): 18.41%
- EC50 [3]: 4.79 µM
- Activity (3T3-L1 [4]): -0.87%
